Source: ChEMBL document CHEMBL3244222, “Synthesis of angiotensin II antagonists containing sarcosine in position 7” (J Med Chem, 1979)
Square brackets hold non-standard residues; d marks the D form. Peptide text beside a SMILES is read from it. Sar = CNCC(=O)O

Columns and labels:
[1] = target: T1, Angiotensin II receptor (Rattus norvegicus, UniProt P29089+P25095+P35351); assay: Antagonist activity at angiotensin 2 receptor in Sprague-Dawley rat uterus assessed as reduction of angiotensin 2-induced response pretreated for 2 mins followed by angiotensin 2 challenge for every 12 mins
T1 sequence (P29089 whole entry): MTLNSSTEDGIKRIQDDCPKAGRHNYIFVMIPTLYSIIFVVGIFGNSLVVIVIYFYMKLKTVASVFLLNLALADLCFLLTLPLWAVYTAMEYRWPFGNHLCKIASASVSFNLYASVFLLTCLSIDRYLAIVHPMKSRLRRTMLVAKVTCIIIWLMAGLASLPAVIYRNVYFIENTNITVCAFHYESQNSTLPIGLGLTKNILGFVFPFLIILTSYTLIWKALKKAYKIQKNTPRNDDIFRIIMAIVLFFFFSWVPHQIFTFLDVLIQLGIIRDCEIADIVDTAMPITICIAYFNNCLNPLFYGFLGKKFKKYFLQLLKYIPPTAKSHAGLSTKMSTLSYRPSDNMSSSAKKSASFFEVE
T1 sequence (P25095 whole entry): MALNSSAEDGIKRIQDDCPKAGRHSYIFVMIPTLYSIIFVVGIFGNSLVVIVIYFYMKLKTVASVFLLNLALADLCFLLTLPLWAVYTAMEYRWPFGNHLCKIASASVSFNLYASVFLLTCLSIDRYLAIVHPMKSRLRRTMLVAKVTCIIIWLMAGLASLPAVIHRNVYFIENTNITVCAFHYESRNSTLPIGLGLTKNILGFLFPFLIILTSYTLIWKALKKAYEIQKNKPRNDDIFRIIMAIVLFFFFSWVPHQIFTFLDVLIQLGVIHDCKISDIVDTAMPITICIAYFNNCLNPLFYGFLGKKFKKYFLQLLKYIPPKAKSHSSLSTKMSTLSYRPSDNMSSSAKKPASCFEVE
T1 sequence (P35351 whole entry): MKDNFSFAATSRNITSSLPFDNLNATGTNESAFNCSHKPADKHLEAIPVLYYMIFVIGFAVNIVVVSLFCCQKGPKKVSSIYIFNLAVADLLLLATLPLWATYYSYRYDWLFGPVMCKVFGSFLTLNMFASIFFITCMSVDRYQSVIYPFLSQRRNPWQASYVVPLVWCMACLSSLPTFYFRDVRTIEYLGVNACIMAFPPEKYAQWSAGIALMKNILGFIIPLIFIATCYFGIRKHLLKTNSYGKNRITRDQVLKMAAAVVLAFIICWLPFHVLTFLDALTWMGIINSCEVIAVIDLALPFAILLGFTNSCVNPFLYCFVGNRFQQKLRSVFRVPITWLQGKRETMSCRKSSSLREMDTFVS

[2] = tested on: Rattus norvegicus; assay: Pressor activity in anesthetized vagotomized-ganglionic blocked rat model administered as bolus injection relative to [Ile5]angiotensin 2; type: functional
Procedure, shortened: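 Anesthetized, vagotomized rats. Ganglion block with mecamylamine hydrochloride, 0.3 mg/100 g subcutaneous in 10% polyvinylpyrrolidone. Analogues given as bolus injections in a 2+2 assay against angiotensin II standard (MRC Research Standard A, 70/302). Mean ± SEM, with the number of experiments given.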

[3] = target: Angiotensin II receptor (Rattus norvegicus) (UniProt P29089+P25095+P35351); assay: Intrinsic myotropic activity at angiotensin 2 receptor in Sprague-Dawley rat uterus relative to [Ile5]angiotensin 2
Procedure, shortened: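 Isolated uterus from diethylstilbestrol-primed female Sprague-Dawley rats (150-250 g), challenged every 12 min. Activity expressed relative to [Ile5]angiotensin II (MRC Research Standard A, 70/302). Mean ± SEM, with the number of experiments given.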

CC[C@H](C)[C@H](NC(=O)[C@H](Cc1ccc(O)cc1)NC(=O)[C@@H](NC(=O)[C@H](CCCNC(=N)N)NC(=O)CNC)C(C)C)C(=O)N[C@@H](Cc1cnc[nH]1)C(=O)N(C)CC(=O)N[C@@H](C)C(=O)O (H-[Sar]RVYIH[Sar]A-OH)
pA2 [1]: 7 | Activity [2]: 0.06% | Intrinsic activity [3]: < 0.1%

CC[C@H](C)[C@H](NC(=O)[C@H](Cc1ccc(O)cc1)NC(=O)[C@@H](NC(=O)[C@H](CCCNC(=N)N)NC(=O)CNC)C(C)C)C(=O)N[C@@H](Cc1cnc[nH]1)C(=O)N(C)CC(=O)N[C@@H](CC(C)C)C(=O)O (H-[Sar]RVYIH[Sar]L-OH)
pA2 [1]: 7.4 | Activity [2]: 0.21% | Intrinsic activity [3]: < 0.1%

CC[C@H](C)[C@H](NC(=O)[C@@H]1CCCN1C(=O)[C@H](Cc1c[nH]cn1)NC(=O)[C@@H](NC(=O)[C@H](Cc1ccc(O)cc1)NC(=O)[C@@H](NC(=O)[C@H](CCCN=C(N)N)NC(=O)CNC)C(C)C)[C@@H](C)CC)C(=O)O
Activity [2]: 1.1% | Intrinsic activity [3]: < 0.1%

CC[C@H](C)[C@H](NC(=O)[C@H](Cc1ccc(O)cc1)NC(=O)[C@@H](NC(=O)[C@H](CCCNC(=N)N)NC(=O)CNC)C(C)C)C(=O)N[C@@H](Cc1cnc[nH]1)C(=O)N(C)CC(=O)N[C@@H](CCSC)C(=O)O (H-[Sar]RVYIH[Sar]M-OH)
pA2 [1]: 7.7 | Activity [2]: 0.82% | Intrinsic activity [3]: < 0.1%

CC[C@H](C)[C@H](NC(=O)[C@H](Cc1ccc(O)cc1)NC(=O)[C@@H](NC(=O)[C@H](CCCNC(=N)N)NC(=O)CNC)C(C)C)C(=O)N[C@@H](Cc1cnc[nH]1)C(=O)N(C)CC(=O)N[C@@H](Cc1ccccc1)C(=O)O (H-[Sar]RVYIH[Sar]F-OH)
Activity [2]: 17% | Intrinsic activity [3]: 22%

CCC(C)C(NC(=O)CN(C)C(=O)[C@H](Cc1cnc[nH]1)NC(=O)[C@@H](NC(=O)[C@H](Cc1ccc(O)cc1)NC(=O)[C@@H](NC(=O)[C@H](CCCNC(=N)N)NC(=O)CNC)C(C)C)[C@@H](C)CC)C(=O)O (mixture of isomers)
pA2 [1]: 8.4 | Activity [2]: 12.5% | Intrinsic activity [3]: 0.7%

CC[C@H](C)[C@H](NC(=O)CN(C)C(=O)[C@H](Cc1cnc[nH]1)NC(=O)[C@@H](NC(=O)[C@H](Cc1ccc(O)cc1)NC(=O)[C@@H](NC(=O)[C@H](CCCNC(=N)N)NC(=O)CNC)C(C)C)[C@@H](C)CC)C(=O)O
pA2 [1]: 8.1 | Activity [2]: 0.7% | Intrinsic activity [3]: < 0.1%

CC[C@H](C)[C@H](NC(=O)[C@H](Cc1ccc(O)cc1)NC(=O)[C@@H](NC(=O)[C@H](CCCNC(=N)N)NC(=O)CNC)C(C)C)C(=O)N[C@@H](Cc1cnc[nH]1)C(=O)N(C)CC(=O)N[C@H](C(=O)O)[C@@H](C)OC (H-[Sar]RVYIH[Sar]T(Me)-OH)
pA2 [1]: 7.4 | Activity [2]: 0.13% | Intrinsic activity [3]: < 0.1%
